{"source": "ChEMBL document CHEMBL2150988", "about": "“Preparation and optimization of new 4-(morpholin-4-yl)-(6-oxo-1,6-dihydropyrimidin-2-yl)amide derivatives as PI3Kβ inhibitors” (Bioorg Med Chem Lett, 2012)", "key": {"[1]": {"assay": "Plasma concentration in SCID mouse xenografted with PTEN deficient human PC3 cells at 244 mg/kg, po administered as suspension after 6 hrs", "type": "ADME, organism-based, PC-3", "design": "dose 244 mg/kg, route oral", "summary_of_the_method": "(§1)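 SCID mice bearing PTEN-deficient PC3 prostate tumor xenografts given a single oral dose, either 30 mg/kg in solution or 244 mg/kg in suspension; drug levels in plasma and tumor measured at 1 and 6 h after dosing.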"}, "[2]": {"biological_target": "Cytochrome P450 3A4 (Homo sapiens, UniProt P08684)", "sequence (P08684 whole entry)": "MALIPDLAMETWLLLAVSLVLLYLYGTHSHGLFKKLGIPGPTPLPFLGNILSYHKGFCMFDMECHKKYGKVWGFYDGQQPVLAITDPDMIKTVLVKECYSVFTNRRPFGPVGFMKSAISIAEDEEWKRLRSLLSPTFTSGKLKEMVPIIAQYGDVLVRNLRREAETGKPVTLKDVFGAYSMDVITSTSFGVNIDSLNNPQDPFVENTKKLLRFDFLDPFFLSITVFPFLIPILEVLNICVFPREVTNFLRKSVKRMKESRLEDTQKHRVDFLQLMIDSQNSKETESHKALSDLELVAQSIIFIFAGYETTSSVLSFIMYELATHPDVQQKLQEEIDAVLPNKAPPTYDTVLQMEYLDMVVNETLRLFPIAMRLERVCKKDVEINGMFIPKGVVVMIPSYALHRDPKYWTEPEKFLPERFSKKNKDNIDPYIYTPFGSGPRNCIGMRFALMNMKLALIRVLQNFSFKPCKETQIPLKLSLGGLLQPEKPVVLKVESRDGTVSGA", "assay": "Inhibition of human recombinant CYP3A4", "type": "ADME"}, "[3]": {"assay": "Terminal elimination half life in SCID mouse at 10 mg/kg, po", "type": "ADME, organism-based", "design": "dose 10 mg/kg, route oral", "details": "in vivo, read-out: beta t1/2 (converted)"}, "[4]": {"assay": "Equilibrium solubility of the compound in phosphate buffer at pH 7.4 after 16 hrs by HPLC analysis", "type": "physicochemical"}, "[5]": {"assay": "Drug uptake in PTEN deficient human PC3 cells xenografted SCID mouse tumor at 30 mg/kg, po administered as solution after 6 hrs", "type": "ADME, organism-based, Neoplasm, PC-3", "design": "dose 30 mg/kg, route oral", "details": "tumor (PC3 xenograft), read-out: Drug uptake", "summary_of_the_method": "as §1"}, "[6]": {"assay": "Plasma concentration in SCID mouse xenografted with PTEN deficient human PC3 cells at 30 mg/kg, po administered as solution after 6 hrs", "type": "ADME, organism-based, PC-3", "design": "dose 30 mg/kg, route oral", "summary_of_the_method": "as §1"}, "[7]": {"system": "Mus musculus", "assay": "Inhibition of Akt phosphorylation at T308 in PTEN deficient human PC3 cells xenografted SCID mouse tumor at 30 mg/kg, po administered as solution after 1 hr", "type": "functional", "details": "PC-3, 1 h"}, "[8]": {"system": "Mus musculus", "assay": "Inhibition of Akt phosphorylation at T308 in PTEN deficient human PC3 cells xenografted SCID mouse tumor at 244 mg/kg, po administered as suspension after 1 hr", "type": "functional", "details": "PC-3, 1 h"}, "[9]": {"system": "Mus musculus", "assay": "Inhibition of Akt phosphorylation at T308 in PTEN deficient human PC3 cells xenografted SCID mouse tumor at 244 mg/kg, po administered as suspension after 6 hrs", "type": "functional", "details": "PC-3, 6 h"}, "[10]": {"assay": "Drug metabolism in human liver microsomes after 20 mins", "type": "ADME, Microsome", "details": "read-out: Drug metabolism", "summary_of_the_method": "(§2)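 Liver microsomes (human or mouse) incubated with compound for 20 min; %lability reported as % of compound metabolized.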"}, "[11]": {"assay": "Efflux ratio of permeability […] in human Caco2/TC7 cells", "type": "ADME, cell-based", "summary_of_the_method": "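Caco-2 TC7 clone cells grown as a monolayer; compound transport measured in both directions, apical to basolateral (A–B) and basolateral to apical (B–A); apparent permeability (Papp) read out, and efflux ratio derived from the two directional measurements.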"}, "[12]": {"assay": "Inhibition of Akt phosphorylation at S473 in PTEN deficient human PC3 cells", "type": "cell-based", "details": "PC-3"}, "[13]": {"system": "Mus musculus", "assay": "Inhibition of Akt phosphorylation at S473 in PTEN deficient human PC3 cells xenografted SCID mouse tumor at 30 mg/kg, po administered as solution after 6 hrs", "type": "functional", "details": "PC-3, 6 h"}, "[14]": {"assay": "Drug uptake in PTEN deficient human PC3 cells xenografted SCID mouse tumor at 244 mg/kg, po administered as suspension after 6 hrs", "type": "ADME, organism-based, Neoplasm, PC-3", "design": "dose 244 mg/kg, route oral", "details": "tumor (PC3 xenograft), read-out: Drug uptake", "summary_of_the_method": "as §1"}, "[15]": {"biological_target": "Phosphatidylinositol 4,5-bisphosphate 3-kinase catalytic subunit alpha isoform (Homo sapiens, UniProt P42336)", "sequence (P42336 whole entry, canonical isoform)": "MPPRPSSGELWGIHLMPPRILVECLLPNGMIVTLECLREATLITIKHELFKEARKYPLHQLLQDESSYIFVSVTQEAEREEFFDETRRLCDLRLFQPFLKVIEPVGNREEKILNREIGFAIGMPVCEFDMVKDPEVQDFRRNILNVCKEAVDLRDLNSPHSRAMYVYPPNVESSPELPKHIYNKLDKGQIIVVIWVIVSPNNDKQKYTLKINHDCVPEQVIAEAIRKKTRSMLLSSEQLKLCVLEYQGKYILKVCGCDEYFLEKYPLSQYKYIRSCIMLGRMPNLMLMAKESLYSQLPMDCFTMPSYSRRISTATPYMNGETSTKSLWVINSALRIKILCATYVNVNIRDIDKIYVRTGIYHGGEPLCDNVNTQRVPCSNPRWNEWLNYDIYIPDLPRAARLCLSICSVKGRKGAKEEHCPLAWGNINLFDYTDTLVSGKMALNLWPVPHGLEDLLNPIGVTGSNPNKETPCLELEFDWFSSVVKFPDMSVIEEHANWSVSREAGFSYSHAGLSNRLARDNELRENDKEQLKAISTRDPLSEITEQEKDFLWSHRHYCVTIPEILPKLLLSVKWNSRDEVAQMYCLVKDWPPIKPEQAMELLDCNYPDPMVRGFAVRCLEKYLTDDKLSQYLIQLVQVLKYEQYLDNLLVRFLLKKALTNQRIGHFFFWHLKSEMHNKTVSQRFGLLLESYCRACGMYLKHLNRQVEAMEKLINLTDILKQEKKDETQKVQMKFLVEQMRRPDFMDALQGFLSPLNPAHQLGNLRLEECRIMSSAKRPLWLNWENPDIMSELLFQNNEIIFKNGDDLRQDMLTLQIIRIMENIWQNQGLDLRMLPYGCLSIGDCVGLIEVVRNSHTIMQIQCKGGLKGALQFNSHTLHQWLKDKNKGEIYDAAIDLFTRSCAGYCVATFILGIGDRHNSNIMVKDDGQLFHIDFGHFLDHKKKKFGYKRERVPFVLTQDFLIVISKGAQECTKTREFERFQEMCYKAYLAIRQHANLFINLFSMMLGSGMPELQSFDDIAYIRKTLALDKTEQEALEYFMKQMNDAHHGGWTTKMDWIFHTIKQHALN", "assay": "Inhibition of PI3Kalpha"}, "[16]": {"assay": "Drug metabolism in mouse liver microsomes after 20 mins", "type": "ADME, Microsome", "details": "read-out: Drug metabolism", "summary_of_the_method": "as §2"}, "[17]": {"biological_target": "Phosphatidylinositol 4,5-bisphosphate 3-kinase catalytic subunit beta isoform (Homo sapiens, UniProt P42338)", "sequence (P42338 whole entry, canonical isoform)": "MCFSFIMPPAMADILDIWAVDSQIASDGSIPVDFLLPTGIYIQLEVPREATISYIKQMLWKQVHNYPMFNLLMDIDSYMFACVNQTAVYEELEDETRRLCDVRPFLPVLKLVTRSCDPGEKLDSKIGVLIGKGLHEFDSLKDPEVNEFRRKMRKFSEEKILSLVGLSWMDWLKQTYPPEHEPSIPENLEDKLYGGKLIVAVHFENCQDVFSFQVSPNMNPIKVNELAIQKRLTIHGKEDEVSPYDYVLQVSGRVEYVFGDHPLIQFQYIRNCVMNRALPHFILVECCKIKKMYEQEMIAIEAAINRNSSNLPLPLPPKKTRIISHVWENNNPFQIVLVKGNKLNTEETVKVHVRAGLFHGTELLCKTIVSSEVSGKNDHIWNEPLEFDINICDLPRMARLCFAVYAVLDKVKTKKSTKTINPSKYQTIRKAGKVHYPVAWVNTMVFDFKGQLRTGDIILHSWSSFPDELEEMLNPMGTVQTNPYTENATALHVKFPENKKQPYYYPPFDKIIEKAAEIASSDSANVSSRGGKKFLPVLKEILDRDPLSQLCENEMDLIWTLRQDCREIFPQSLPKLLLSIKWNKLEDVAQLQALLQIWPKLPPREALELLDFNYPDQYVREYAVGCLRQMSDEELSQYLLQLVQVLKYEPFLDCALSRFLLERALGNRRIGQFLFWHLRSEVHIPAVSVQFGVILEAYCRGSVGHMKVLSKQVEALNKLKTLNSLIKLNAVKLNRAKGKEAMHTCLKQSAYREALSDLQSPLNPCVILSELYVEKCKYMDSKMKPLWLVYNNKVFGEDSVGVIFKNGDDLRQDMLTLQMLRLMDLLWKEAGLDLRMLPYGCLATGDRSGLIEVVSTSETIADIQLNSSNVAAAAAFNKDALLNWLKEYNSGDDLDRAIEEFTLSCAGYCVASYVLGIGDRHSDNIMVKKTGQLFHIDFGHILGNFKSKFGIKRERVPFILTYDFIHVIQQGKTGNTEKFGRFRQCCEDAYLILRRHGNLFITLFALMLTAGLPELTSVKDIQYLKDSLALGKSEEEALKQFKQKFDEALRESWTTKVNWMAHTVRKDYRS", "assay": "Inhibition of PI3Kbeta"}, "[18]": {"assay": "Drug uptake in PTEN deficient human PC3 cells xenografted SCID mouse tumor at 244 mg/kg, po administered as suspension after 1 hr", "type": "ADME, organism-based, Neoplasm, PC-3", "design": "dose 244 mg/kg, route oral", "details": "tumor (PC3 xenograft), read-out: Drug uptake", "summary_of_the_method": "as §1"}, "[19]": {"system": "Mus musculus", "assay": "Inhibition of Akt phosphorylation at S473 in PTEN deficient human PC3 cells xenografted SCID mouse tumor at 244 mg/kg, po administered as suspension after 6 hrs", "type": "functional", "details": "PC-3, 6 h"}, "[20]": {"system": "Mus musculus", "assay": "Inhibition of Akt phosphorylation at S473 in PTEN deficient human PC3 cells xenografted SCID mouse tumor at 244 mg/kg, po administered as suspension after 1 hr", "type": "functional", "details": "PC-3, 1 h"}, "[21]": {"assay": "Drug uptake in PTEN deficient human PC3 cells xenografted SCID mouse tumor at 30 mg/kg, po administered as solution after 1 hr", "type": "ADME, organism-based, Neoplasm, PC-3", "design": "dose 30 mg/kg, route oral", "details": "tumor (PC3 xenograft), read-out: Drug uptake", "summary_of_the_method": "as §1"}, "[22]": {"system": "Mus musculus", "assay": "Hepatic clearance in SCID mouse at 3 mg/kg, iv", "type": "ADME, organism-based, Liver", "design": "dose 3 mg/kg, route intravenous", "details": "in vivo"}, "[23]": {"system": "Mus musculus", "assay": "Inhibition of Akt phosphorylation at T308 in PTEN deficient human PC3 cells xenografted SCID mouse tumor at 30 mg/kg, po administered as solution after 6 hrs", "type": "functional", "details": "PC-3, 6 h"}, "[24]": {"system": "Mus musculus", "assay": "Inhibition of Akt phosphorylation at S473 in PTEN deficient human PC3 cells xenografted SCID mouse tumor at 30 mg/kg, po administered as solution after 1 hr", "type": "functional", "details": "PC-3, 1 h"}, "[25]": {"assay": "Volume of distribution at steady state in SCID mouse at 3 mg/kg, iv", "type": "ADME, organism-based", "design": "dose 3 mg/kg, route intravenous", "details": "in vivo, read-out: Vdss"}, "[26]": {"assay": "Apparent permeability across human Caco2/TC7 cells", "type": "ADME, cell-based", "details": "Caco-2", "summary_of_the_method": "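Caco-2 TC7 clone monolayers; transport measured in both apical-to-basolateral and basolateral-to-apical directions, giving Papp (nm/s) and an efflux ratio.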"}, "[27]": {"biological_target": "T1, Phosphatidylinositol 4,5-bisphosphate 3-kinase catalytic subunit delta isoform (Homo sapiens, UniProt O00329)", "T1 sequence (O00329 whole entry)": "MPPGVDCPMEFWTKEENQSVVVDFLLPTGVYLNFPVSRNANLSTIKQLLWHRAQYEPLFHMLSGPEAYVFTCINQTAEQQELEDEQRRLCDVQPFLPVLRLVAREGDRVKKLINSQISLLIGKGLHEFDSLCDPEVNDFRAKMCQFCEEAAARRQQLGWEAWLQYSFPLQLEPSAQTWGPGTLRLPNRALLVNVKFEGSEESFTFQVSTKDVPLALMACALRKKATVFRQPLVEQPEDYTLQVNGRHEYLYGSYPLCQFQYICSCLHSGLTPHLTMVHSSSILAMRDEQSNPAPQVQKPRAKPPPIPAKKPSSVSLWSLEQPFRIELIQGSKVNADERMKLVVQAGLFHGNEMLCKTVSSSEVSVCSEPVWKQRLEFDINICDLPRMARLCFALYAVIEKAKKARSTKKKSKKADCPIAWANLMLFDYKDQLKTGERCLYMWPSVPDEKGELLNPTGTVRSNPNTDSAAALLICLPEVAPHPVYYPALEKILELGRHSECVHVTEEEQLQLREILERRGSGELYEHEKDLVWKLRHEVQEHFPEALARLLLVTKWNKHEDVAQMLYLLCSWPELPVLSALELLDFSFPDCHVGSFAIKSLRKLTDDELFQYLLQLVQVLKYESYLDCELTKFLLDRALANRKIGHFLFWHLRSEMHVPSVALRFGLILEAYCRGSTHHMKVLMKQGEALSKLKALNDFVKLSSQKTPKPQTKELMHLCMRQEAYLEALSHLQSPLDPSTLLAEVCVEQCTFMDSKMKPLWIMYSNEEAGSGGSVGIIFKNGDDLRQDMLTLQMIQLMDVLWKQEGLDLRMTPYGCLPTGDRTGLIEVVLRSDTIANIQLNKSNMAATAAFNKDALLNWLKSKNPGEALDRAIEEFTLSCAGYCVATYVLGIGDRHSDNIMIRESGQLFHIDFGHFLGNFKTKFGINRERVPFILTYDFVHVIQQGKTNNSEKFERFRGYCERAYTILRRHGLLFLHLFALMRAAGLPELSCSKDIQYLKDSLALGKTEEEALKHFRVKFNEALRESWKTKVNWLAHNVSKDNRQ", "assay": "Inhibition of PI3Kdelta"}, "[28]": {"biological_target": "Phosphatidylinositol 4,5-bisphosphate 3-kinase catalytic subunit gamma isoform (Homo sapiens, UniProt P48736)", "sequence (P48736 whole entry, canonical isoform)": "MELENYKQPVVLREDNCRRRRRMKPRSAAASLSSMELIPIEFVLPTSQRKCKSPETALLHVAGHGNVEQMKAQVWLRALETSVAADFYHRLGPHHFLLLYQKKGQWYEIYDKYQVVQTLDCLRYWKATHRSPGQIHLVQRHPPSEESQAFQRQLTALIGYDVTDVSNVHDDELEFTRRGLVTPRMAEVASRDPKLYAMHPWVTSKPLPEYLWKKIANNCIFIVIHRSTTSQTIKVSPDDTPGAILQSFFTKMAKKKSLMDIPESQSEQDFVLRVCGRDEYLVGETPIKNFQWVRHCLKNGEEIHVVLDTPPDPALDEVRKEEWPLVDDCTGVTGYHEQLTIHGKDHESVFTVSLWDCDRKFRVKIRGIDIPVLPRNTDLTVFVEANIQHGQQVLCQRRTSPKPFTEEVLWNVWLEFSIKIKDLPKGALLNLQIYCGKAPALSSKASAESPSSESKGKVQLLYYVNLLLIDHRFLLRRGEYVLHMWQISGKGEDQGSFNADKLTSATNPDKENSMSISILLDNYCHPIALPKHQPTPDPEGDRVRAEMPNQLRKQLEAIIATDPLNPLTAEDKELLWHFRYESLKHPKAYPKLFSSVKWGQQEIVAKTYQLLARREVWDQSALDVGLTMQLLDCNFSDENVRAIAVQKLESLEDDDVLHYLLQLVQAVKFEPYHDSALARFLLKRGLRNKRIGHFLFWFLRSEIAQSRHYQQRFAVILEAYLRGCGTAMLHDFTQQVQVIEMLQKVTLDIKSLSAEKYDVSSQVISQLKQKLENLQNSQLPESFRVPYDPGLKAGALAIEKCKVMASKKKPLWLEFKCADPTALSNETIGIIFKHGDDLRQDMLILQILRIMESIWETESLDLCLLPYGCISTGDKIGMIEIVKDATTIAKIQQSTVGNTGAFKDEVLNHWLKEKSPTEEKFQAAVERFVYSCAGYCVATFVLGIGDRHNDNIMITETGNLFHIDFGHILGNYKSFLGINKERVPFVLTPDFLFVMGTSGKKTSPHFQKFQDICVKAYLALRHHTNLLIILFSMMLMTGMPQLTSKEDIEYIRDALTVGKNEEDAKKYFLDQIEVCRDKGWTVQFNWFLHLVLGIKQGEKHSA", "assay": "Inhibition of PI3Kgamma"}, "[29]": {"assay": "Plasma concentration in SCID mouse xenografted with PTEN deficient human PC3 cells at 30 mg/kg, po administered as solution after 1 hr", "type": "ADME, organism-based, PC-3", "design": "dose 30 mg/kg, route oral", "summary_of_the_method": "as §1"}, "[30]": {"assay": "Oral bioavailability in SCID mouse at 10 mg/kg", "type": "ADME, organism-based", "details": "in vivo"}, "[31]": {"assay": "Plasma concentration in SCID mouse xenografted with PTEN deficient human PC3 cells at 244 mg/kg, po administered as suspension after 1 hr", "type": "ADME, organism-based, PC-3", "design": "dose 244 mg/kg, route oral", "summary_of_the_method": "as §1"}}}
{"smiles": "Cn1c(CC(=O)Nc2ccc(F)c(Cl)c2)nc(N2CCOCC2)cc1=O", "values": [{"measurement": "concentration at 6 h", "setting": "[1]", "result": 1.6, "unit": "µM"}, {"measurement": "IC50", "setting": "[2]", "result": "> 40000", "unit": "nM"}, {"measurement": "half-life", "setting": "[3]", "result": 1.4, "unit": "h"}, {"measurement": "solubility thermodynamic at 16 h", "setting": "[4]", "result": 5, "unit": "µM"}, {"measurement": "concentration at 6 h", "setting": "[5]", "result": 1, "unit": "µM"}, {"measurement": "concentration at 6 h", "setting": "[6]", "result": 0.4, "unit": "µM"}, {"measurement": "inhibition in vivo at 30 mg/kg", "setting": "[7]", "result": 86, "unit": "%"}, {"measurement": "inhibition in vivo at 244 mg/kg", "setting": "[8]", "result": 63, "unit": "%"}, {"measurement": "inhibition in vivo at 244 mg/kg", "setting": "[9]", "result": 0, "unit": "%"}, {"measurement": "metabolised at 20 min", "setting": "[10]", "result": 44, "unit": "%"}, {"measurement": "Ratio", "setting": "[11]", "result": 4}, {"measurement": "IC50", "setting": "[12]", "result": 79, "unit": "nM"}, {"measurement": "inhibition in vivo at 30 mg/kg", "setting": "[13]", "result": 0, "unit": "%"}, {"measurement": "concentration at 6 h", "setting": "[14]", "result": 1.7, "unit": "µM"}, {"measurement": "IC50", "setting": "[15]", "result": "> 10000", "unit": "nM"}, {"measurement": "metabolised at 20 min", "setting": "[16]", "result": 12, "unit": "%"}, {"measurement": "IC50", "setting": "[17]", "result": 42, "unit": "nM"}, {"measurement": "concentration at 1 h", "setting": "[18]", "result": 6, "unit": "µM"}, {"measurement": "inhibition in vivo at 244 mg/kg", "setting": "[19]", "result": 0, "unit": "%"}, {"measurement": "inhibition in vivo at 244 mg/kg", "setting": "[20]", "result": 73, "unit": "%"}, {"measurement": "concentration at 1 h", "setting": "[21]", "result": 11, "unit": "µM"}, {"measurement": "CLH", "setting": "[22]", "result": 26.7, "unit": "mL/min/kg"}, {"measurement": "inhibition in vivo at 30 mg/kg", "setting": "[23]", "result": 23, "unit": "%"}, {"measurement": "inhibition in vivo at 30 mg/kg", "setting": "[24]", "result": 91, "unit": "%"}, {"measurement": "Vd", "setting": "[25]", "result": 1.3, "unit": "L/kg"}, {"measurement": "Papp", "setting": "[26]", "result": 6.6, "unit": "×10⁻⁶ cm/s"}, {"measurement": "IC50", "setting": "[27]", "result": 2210, "unit": "nM"}, {"measurement": "IC50", "setting": "[28]", "result": 8280, "unit": "nM"}, {"measurement": "concentration at 1 h", "setting": "[29]", "result": 10, "unit": "µM"}, {"measurement": "bioavailability", "setting": "[30]", "result": 52, "unit": "%"}, {"measurement": "concentration at 1 h", "setting": "[31]", "result": 4.5, "unit": "µM"}]}
